Activity calls are given as the source filed them. No cut-off for these calls is given here.
Experiments:
Caspase-6 (Homo sapiens) [1] = target: T1, Caspase-6 (Homo sapiens) (UniProt P55212); assay: Second-order inhibition rate of caspase-6 was determined by progress curve method
T1 sequence (whole entry): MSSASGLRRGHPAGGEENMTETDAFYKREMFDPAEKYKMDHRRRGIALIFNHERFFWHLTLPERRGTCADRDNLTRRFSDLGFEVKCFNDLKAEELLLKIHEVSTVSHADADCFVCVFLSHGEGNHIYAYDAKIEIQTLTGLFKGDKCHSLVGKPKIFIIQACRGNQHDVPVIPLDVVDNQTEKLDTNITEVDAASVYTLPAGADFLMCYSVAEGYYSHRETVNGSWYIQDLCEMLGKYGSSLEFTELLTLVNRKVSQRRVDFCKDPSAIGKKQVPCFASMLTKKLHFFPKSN
Outline: (§1)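 Caspases-3, -6 and -8 were assayed in 50 mM HEPES, 100 mM NaCl, 0.1% (w/v) CHAPS, 10% (w/v) sucrose and 10 mM DTT, pH 7.4. Substrate: Cbz-DEVD-AFC or Cbz-DEVD-AMC.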

Caspase-3 (Homo sapiens) [2] = target: T2, Caspase-3 (Homo sapiens) (UniProt P42574); assay: Second-order inhibition rate of caspase-3 was determined by progress curve method; outline: as §1
T2 sequence (whole entry): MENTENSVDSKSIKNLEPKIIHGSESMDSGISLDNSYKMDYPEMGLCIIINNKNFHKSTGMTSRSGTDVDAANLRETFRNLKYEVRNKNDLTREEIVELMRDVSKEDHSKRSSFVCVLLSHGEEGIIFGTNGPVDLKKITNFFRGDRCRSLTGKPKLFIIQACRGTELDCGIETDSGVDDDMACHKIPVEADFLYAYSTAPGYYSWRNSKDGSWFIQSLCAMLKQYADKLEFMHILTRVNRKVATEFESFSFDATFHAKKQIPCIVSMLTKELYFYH

Caspase-8 (Homo sapiens) [3] = target: Caspase-8 (Homo sapiens) (UniProt Q14790); assay: Second-order inhibition rate of caspase-8 was determined by progress curve method; outline: as §1
Caspase-1 (Homo sapiens) = target: T3, Caspase-1 (Homo sapiens) (UniProt P29466); assay: Second-order inhibition rate of caspase-1 was determined by progress curve method
T3 sequence (whole entry): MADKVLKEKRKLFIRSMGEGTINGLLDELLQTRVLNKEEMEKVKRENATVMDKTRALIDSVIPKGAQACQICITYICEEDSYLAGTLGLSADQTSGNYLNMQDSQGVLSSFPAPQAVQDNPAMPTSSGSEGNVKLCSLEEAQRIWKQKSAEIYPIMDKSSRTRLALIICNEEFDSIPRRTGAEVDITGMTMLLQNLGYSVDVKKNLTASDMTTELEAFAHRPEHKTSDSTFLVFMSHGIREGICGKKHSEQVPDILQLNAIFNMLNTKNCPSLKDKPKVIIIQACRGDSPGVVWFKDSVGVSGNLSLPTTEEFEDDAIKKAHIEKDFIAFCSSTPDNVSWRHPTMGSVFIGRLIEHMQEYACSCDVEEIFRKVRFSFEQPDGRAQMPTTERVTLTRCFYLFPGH
Outline: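 Caspase-1 assay buffer: 100 mM HEPES, 0.5 mM EDTA, 20% (v/v) glycerol, 5 mM DTT, pH 7.5. Substrate: Ac-YVAD-AMC.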

Caspase-8 (Homo sapiens) [4] = target: Caspase-8 (Homo sapiens) (UniProt Q14790); assay: Second-order inhibition rate of caspase-8 was determined by progress curve method; No inhibition; outline: as §1
Caspase-6 (Homo sapiens) [5] = target: T1, Caspase-6 (Homo sapiens); assay: Second-order inhibition rate of caspase-6 was determined by progress curve method; No inhibition; outline: as §1
Caspase-3 (Homo sapiens) [6] = target: T2, Caspase-3 (Homo sapiens); assay: Second-order inhibition rate of caspase-3 was determined by progress curve method; No inhibition; outline: as §1

Sequence of Caspase-8 (Homo sapiens) (Q14790 217-374 limits assumed): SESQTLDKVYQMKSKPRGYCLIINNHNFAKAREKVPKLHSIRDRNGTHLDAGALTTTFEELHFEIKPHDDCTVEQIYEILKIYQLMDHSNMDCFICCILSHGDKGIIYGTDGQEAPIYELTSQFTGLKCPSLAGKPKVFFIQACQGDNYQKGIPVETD
Sequence of Caspase-8 (Homo sapiens) (Q14790 385-479 limits assumed): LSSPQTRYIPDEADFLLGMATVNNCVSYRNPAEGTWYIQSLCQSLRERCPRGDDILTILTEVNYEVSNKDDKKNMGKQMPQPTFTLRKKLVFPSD

Compound | k2 (Caspase-6 (Homo sapiens) [1]) [M⁻¹ s⁻¹] | k2 (Caspase-3 (Homo sapiens) [2]) [M⁻¹ s⁻¹] | k2 (Caspase-8 (Homo sapiens) [3]) [M⁻¹ s⁻¹] | k2 (Caspase-1 (Homo sapiens)) [M⁻¹ s⁻¹] | k2 (Caspase-8 (Homo sapiens) [4]) | k2 (Caspase-6 (Homo sapiens) [5]) | k2 (Caspase-3 (Homo sapiens) [6])
CC(C)[C@H](NC(=O)OCc1ccccc1)C(=O)NN(CC(=O)O)C(=O)[C@H]1O[C@@H]1C(=O)O | 90 | 1110 | 370 |  |  |  | 
CC(C)[C@H](NC(=O)OCc1ccccc1)C(=O)NN(CC(=O)O)C(=O)[C@H]1O[C@@H]1CCc1ccccc1 | 44 | 310 | 180 |  |  |  | 
CCNC(=O)[C@H]1O[C@@H]1C(=O)N(CC(=O)O)NC(=O)[C@H](C)NC(=O)[C@@H](NC(=O)CCc1ccccc1)C(C)C | 142 | 1910 | 6050 |  |  |  | 
CC(C)[C@H](NC(=O)CCc1ccccc1)C(=O)N[C@@H](C)C(=O)NN(CC(=O)O)C(=O)[C@H]1O[C@@H]1C(=O)NCCc1ccccc1 | 130 | 1110 | 10100 | 17100 |  |  | 
CC(C)C[C@H](NC(=O)[C@H]1O[C@@H]1C(=O)N(CC(=O)O)NC(=O)[C@H](C)NC(=O)[C@@H](NC(=O)CCc1ccccc1)C(C)C)C(N)=O | 71 | 420 | 315 | 26100 |  |  | 
CC(C)[C@H](NC(=O)CCc1ccccc1)C(=O)N[C@@H](C)C(=O)NN(CC(=O)O)C(=O)[C@H]1O[C@@H]1C(=O)NCC(O)c1ccccc1 (some centres undefined) | 63 | 510 | 4090 | 12200 |  |  | 
CC(C)[C@H](NC(=O)CCc1ccccc1)C(=O)N[C@@H](C)C(=O)NN(CC(=O)O)C(=O)[C@@H]1O[C@H]1C(=O)NCc1ccccc1 |  |  |  | 1630 | inactive | inactive | inactive
CC(C)[C@H](NC(=O)CCc1ccccc1)C(=O)N[C@@H](C)C(=O)NN(CC(=O)O)C(=O)[C@@H]1O[C@H]1C(=O)OCc1ccccc1 | 15 |  | 185 | 1860 |  |  | inactive
CC(C)[C@H](NC(=O)CCc1ccccc1)C(=O)N[C@@H](C)C(=O)NN(CC(=O)O)C(=O)[C@@H]1O[C@H]1C(=O)NCC(O)c1ccccc1 (some centres undefined) |  |  |  | 400 | inactive | inactive | inactive
CC(C)[C@H](NC(=O)CCc1ccccc1)C(=O)N[C@@H](C)C(=O)NN(CC(=O)O)C(=O)[C@H]1O[C@@H]1C(=O)NCc1ccccc1 | 155 | 1610 | 9360 | 65900 |  |  | 
CCOC(=O)[C@@H]1O[C@H]1C(=O)N(CC(=O)O)NC(=O)[C@H](C)NC(=O)[C@@H](NC(=O)CCc1ccccc1)C(C)C |  |  |  | 6290 | inactive | inactive | inactive
CC(C)[C@H](NC(=O)CCc1ccccc1)C(=O)N[C@@H](C)C(=O)NN(CC(=O)O)C(=O)[C@H]1O[C@@H]1C(=O)OCCc1ccccc1 | 240 | 2110 | 3780 | 56600 |  |  | 
CC(C)[C@H](NC(=O)CCc1ccccc1)C(=O)N[C@@H](C)C(=O)NN(CC(=O)O)C(=O)[C@H]1O[C@@H]1C(=O)N[C@@H](Cc1ccc(O)cc1)C(N)=O | 11 | 87 | 125 | 3250 |  |  | 
CC(C)[C@H](NC(=O)CCc1ccccc1)C(=O)N[C@@H](C)C(=O)NN(CC(=O)O)C(=O)[C@@H]1O[C@H]1C(=O)NCCc1ccccc1 |  |  |  | 950 | inactive | inactive | inactive
CCOC(=O)[C@H]1O[C@@H]1C(=O)N(CC(=O)O)NC(=O)[C@@H](NC(=O)OCc1ccccc1)C(C)C | 350 | 3650 | 1260 |  |  |  | 
CC(C)[C@H](NC(=O)OCc1ccccc1)C(=O)NN(CC(=O)O)C(=O)[C@H]1O[C@@H]1c1ccc(Cl)cc1 |  | 145 |  |  | inactive | inactive | 

More lines, now with the values ahead:

k2 (Caspase-6 (Homo sapiens) [1]) [M⁻¹ s⁻¹] | k2 (Caspase-3 (Homo sapiens) [2]) [M⁻¹ s⁻¹] | k2 (Caspase-8 (Homo sapiens) [3]) [M⁻¹ s⁻¹] | k2 (Caspase-1 (Homo sapiens)) [M⁻¹ s⁻¹] | k2 (Caspase-8 (Homo sapiens) [4]) | k2 (Caspase-6 (Homo sapiens) [5]) | k2 (Caspase-3 (Homo sapiens) [6]) | Compound
38200 | 3050 | 56000 |  |  |  |  | CC[C@H](C)[C@H](NC(=O)OCc1ccccc1)C(=O)N[C@@H](CCC(=O)O)C(=O)N[C@H](C(=O)NN(CC(=O)O)C(=O)[C@@H]1O[C@H]1C(=O)N[C@@H](C)C(=O)NCc1ccccc1)[C@@H](C)O
25 | 260 | 140 | 13400 |  |  |  | CC(C)[C@H](NC(=O)CCc1ccccc1)C(=O)N[C@@H](C)C(=O)NN(CC(=O)O)C(=O)[C@H]1O[C@@H]1C(=O)N[C@@H](C)C(=O)NCc1ccccc1
60100 | 6500 | 6500 | 18100 |  |  |  | CC[C@H](C)[C@H](NC(=O)OCc1ccccc1)C(=O)N[C@@H](CCC(=O)O)C(=O)N[C@H](C(=O)NN(CC(=O)O)C(=O)[C@@H]1O[C@H]1C(=O)NCc1ccccc1)[C@@H](C)O
3130 | 27300 | 72700 | 41100 |  |  |  | CC(C)[C@H](NC(=O)[C@H](CCC(=O)O)NC(=O)OCc1ccccc1)C(=O)NN(CC(=O)O)C(=O)[C@H]1O[C@@H]1C(=O)NCCc1ccccc1
45400 | 3110 | 4560 | 13000 |  |  |  | CC[C@H](C)[C@H](NC(=O)OCc1ccccc1)C(=O)N[C@@H](CCC(=O)O)C(=O)N[C@H](C(=O)NN(CC(=O)O)C(=O)[C@@H]1O[C@H]1C(=O)OCc1ccccc1)[C@@H](C)O
86200 | 9500 | 58500 | 45800 |  |  |  | CC[C@H](C)[C@H](NC(=O)OCc1ccccc1)C(=O)N[C@@H](CCC(=O)O)C(=O)N[C@H](C(=O)NN(CC(=O)O)C(=O)[C@H]1O[C@@H]1C(=O)OCc1ccccc1)[C@@H](C)O
25 | 470 |  | 1040 |  |  |  | CC(C)[C@H](NC(=O)[C@H](CCC(=O)O)NC(=O)OCc1ccccc1)C(=O)NN(CC(=O)O)C(=O)[C@@H]1O[C@H]1C(=O)N[C@@H](Cc1ccccc1)C(N)=O
12700 | 1.91e+06 | 188000 | 54700 |  |  |  | CC(C)[C@H](NC(=O)C(CCC(=O)O)NC(=O)[C@H](CC(=O)O)NC(=O)OCc1ccccc1)C(=O)NN(CC(=O)O)C(=O)[C@H]1O[C@@H]1C(=O)OCc1ccccc1 (some centres undefined)
65 | 625 | 390 | 32700 |  |  |  | CC(C)[C@H](NC(=O)CCc1ccccc1)C(=O)N[C@@H](C)C(=O)NN(CC(=O)O)C(=O)[C@H]1O[C@@H]1C(=O)N[C@@H](Cc1ccccc1)C(N)=O
34000 | 2630 | 8800 | 13300 |  |  |  | CCOC(=O)[C@@H]1O[C@H]1C(=O)N(CC(=O)O)NC(=O)[C@@H](NC(=O)[C@H](CCC(=O)O)NC(=O)[C@@H](NC(=O)OCc1ccccc1)[C@@H](C)CC)[C@@H](C)O
 |  |  | 330 | inactive | inactive | inactive | CC(C)[C@H](NC(=O)CCc1ccccc1)C(=O)N[C@@H](C)C(=O)NN(CC(=O)O)C(=O)[C@@H]1O[C@H]1C(=O)N[C@@H](Cc1ccccc1)C(N)=O
10300 | 3520 | 72700 | 43500 |  |  |  | CC(C)C[C@H](NC(=O)OCc1ccccc1)C(=O)NC(CCC(=O)O)C(=O)N[C@H](C(=O)NN(CC(=O)O)C(=O)[C@H]1O[C@@H]1C(=O)OCc1ccccc1)[C@@H](C)O (some centres undefined)
6140 | 722000 | 29600 | 9250 |  |  |  | CC(C)[C@H](NC(=O)C(CCC(=O)O)NC(=O)[C@H](CC(=O)O)NC(=O)OCc1ccccc1)C(=O)NN(CC(=O)O)C(=O)[C@H]1O[C@@H]1C(=O)N[C@@H](Cc1ccccc1)C(N)=O (some centres undefined)
10000 | 2550 | 53300 |  |  |  |  | CC(C)C[C@H](NC(=O)OCc1ccccc1)C(=O)NC(CCC(=O)O)C(=O)N[C@H](C(=O)NN(CC(=O)O)C(=O)[C@H]1O[C@@H]1C(=O)NCCc1ccccc1)[C@@H](C)O (some centres undefined)
6000 | 1.09e+06 | 84400 | 25400 |  |  |  | CC(C)[C@H](NC(=O)C(CCC(=O)O)NC(=O)[C@H](CC(=O)O)NC(=O)OCc1ccccc1)C(=O)NN(CC(=O)O)C(=O)[C@H]1O[C@@H]1C(=O)NCc1ccccc1 (some centres undefined)
6660 | 1280 | 44800 |  |  |  |  | CC(C)C[C@H](NC(=O)OCc1ccccc1)C(=O)NC(CCC(=O)O)C(=O)N[C@H](C(=O)NN(CC(=O)O)C(=O)[C@H]1O[C@@H]1C(=O)N[C@@H](C)C(=O)NCc1ccccc1)[C@@H](C)O (some centres undefined)
